Sampled rows, rich in hits. Any-hit rate of the full collection: about 1.5%.
APJ ag – activates the human apelin receptor APJ; P35414; CHO-K1 APJ PathHunter beta-arrestin, luminescence; 0% DMSO wells, 100% apelin; activation, % at 20 µM; 0.11% of 330,000 active;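 active = activation more than six SD over the plate average, tested at 20 µM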
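Test system: CHO-K1 APJ beta-arrestin complementation cell line | Compound: Single test compound dose, 20 µM final, 1% DMSO | Incubation: Compound 90 min 25 °C, reagent 1 h | Measured by: beta-gal luminescence | Read-out basis: APJ–arrestin association signal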
EBI2 block – antagonists of human EBI2 receptor; P32249; EBI2 beta-arrestin recruitment, luminescence, 7a,25-OHC stimulated; inhibition, % at 5 µM; 0.81% of 360,000 active; AID 651636; in the data active = inhibition above about 38%;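 note: enzyme fragment complementation signal reports receptor beta-arrestin coupling in cells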
CXCR6 inh – blocks human CXCR6 beta-arrestin recruitment. CHO-K1 PathHunter CXCR6 beta-arrestin, luminescence. 0.36% of 360,000 active. inhibition, % at 20 µM. O00574; in the data active = inhibition above about 34%, passing the limit was not always enough;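 note: antagonist mode with CXCL16 agonist at 10 nM final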
Target sequence (O00574 whole entry, looked up): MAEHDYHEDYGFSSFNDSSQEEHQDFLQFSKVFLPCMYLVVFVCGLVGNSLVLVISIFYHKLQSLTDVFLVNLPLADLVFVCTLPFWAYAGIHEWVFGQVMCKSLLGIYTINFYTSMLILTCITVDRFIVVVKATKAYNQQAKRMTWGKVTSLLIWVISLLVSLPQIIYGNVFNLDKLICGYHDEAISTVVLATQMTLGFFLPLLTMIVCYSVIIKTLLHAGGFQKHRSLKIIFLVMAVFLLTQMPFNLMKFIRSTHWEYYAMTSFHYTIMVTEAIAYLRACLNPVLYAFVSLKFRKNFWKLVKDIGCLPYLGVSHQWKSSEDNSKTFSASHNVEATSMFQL
CCR6 antag – blocks CCL20-driven beta-arrestin recruitment at human CCR6; P51684; 0.49% of 340,000 active; inhibition, % at 20 µM; CHO-K1 CCR6 PathHunter beta-arrestin, luminescence, CCL20-stimulated;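 active = compounds whose inhibition of the agonist-driven luminescence signal at 20 µM reaches about 50%, limit read from the data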;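 note: cells stimulated with CCL20 at 14 nM final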
APJ antag – antagonists of human APJ apelin receptor; CHO-K1 APJ beta-arrestin complementation, luminescence; 0.32% of 330,000 active; inhibition, % at 20 µM;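 active = inhibition above about 40% at 20 µM, limit read from the data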;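 note: cells challenged with 10 nM apelin-13 agonist together with compound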
Of the large screens only hits and unclear results are named; the others gave an inactive call.

CCn1c(SC(=O)NC2CCCCC2)nnc1-c1cccs1	CCR6 antag 51
CCOc1ccc(S(=O)(=O)NCCC(=O)N2CCN(C(C)=O)CC2)cc1	none (no result: APJ ag, CCR6 antag, APJ antag)
COc1ccc2cc(/C=C/C(=O)N3CCN(CC(=O)N4CCCCCC4)CC3)ccc2c1	EBI2 block 60
N=C1S/C(=C\c2ccc(-c3cccc(Cl)c3)o2)C(=O)N1c1nccs1	EBI2 block 67.4, CXCR6 inh 54.4, CCR6 antag 81.9 (no result: APJ ag, APJ antag)
CC(C)(C(=O)N1CCC1(C)C(=O)NS(=O)(=O)c1cccc(Cl)c1)c1ccccc1 (stereo not given)	none (no result: APJ ag, CCR6 antag, APJ antag)
CCOc1cc(/C=N/NC(N)=S)cc(Br)c1OCc1ccccc1C	EBI2 block 47
COc1ccc(/C=C/c2nc3ccccc3n2Cc2ccccc2OC)cc1	EBI2 block 54.7
CC1=CC2C(C(O)CC3(C)C2CC(C)C32OCOC23COCO3)C2(C)C/C(=C\O)C(=O)C=C12 (stereo not given)	none (no result: APJ ag, APJ antag)
CCN(CC)C(=O)Oc1ccc(Cl)c2cccnc12	none
COc1cc(C(=O)NC(=S)Nc2ccc([N+](=O)[O-])cc2)cc(OC)c1OC	APJ antag 41
CC(=O)Nc1ccc(NC(=O)c2csc([C@@H]3O[C@H](CO)[C@H](O)[C@H](O)[C@H]3O)n2)cc1	none (no result: APJ ag, CCR6 antag, APJ antag)
O=C(Nc1ccc(Oc2ccccc2)cc1)c1csc([C@H]2C[C@H](O)[C@@H](CO)O2)n1	none (no result: APJ ag, CCR6 antag, APJ antag)
O=C(/C=C/c1ccc(O)c(O)c1)c1ccc(S(=O)(=O)N2CCCCCC2)cc1	CCR6 antag 63, APJ antag 42
CCCCNC(=O)C1(C)CCC(=O)N1C1CCN(Cc2ccccc2)CC1 (stereo not given)	none (no result: APJ ag, CCR6 antag, APJ antag)
CNC(=S)N1N=C(c2ccc(Br)cc2)CC1c1ccc(N(C)C)cc1 (stereo not given)	EBI2 block 93.5
Cc1nc2c(cnn2CCO)c(=O)[nH]1	none (no result: APJ ag, APJ antag)
CCOc1ccc2nc(N3C(=O)CNC3=S)sc2c1	CCR6 antag 60
O=C(NC(=S)Nc1cccnc1)c1cccc(Br)c1	CCR6 antag 58
COc1cccc(-c2csc(N3CCN(C(=O)Nc4ccc(F)cc4)CC3)n2)c1	none
CC(=O)N1C[C@@H](CO)[C@@H](N(C)C(=O)C2CCCCC2)C[C@H]1c1ccccc1	none (no result: APJ ag, CCR6 antag, APJ antag)
O=C(CNc1ccc(Cl)cc1)c1ccc(Br)cc1	CCR6 antag 62, APJ antag 83
CN(C)S(=O)(=O)c1cccc(-c2nnc(-c3ccccc3)o2)c1	EBI2 block 50.1
CS(=O)(=O)c1ccc(C(=O)OCC(=O)NC23CC4CC(CC(C4)C2)C3)cc1[N+](=O)[O-]	EBI2 block 64.6
N#CC(C#N)=C1C=CC=CN1/C(=C\c1ccccc1)C(=O)c1cccs1	CCR6 antag 87
CCOC(=O)C1CCCN(C(=O)c2cc(C)n(C(C)(C)C)n2)CC1 (stereo not given)	none (no result: APJ ag, CCR6 antag, APJ antag)
CCN(CC(=O)Nc1ccc(OC(F)F)cc1)C1CCCCC1	none
CCOC(=O)c1c(SCCN2CCCCC2)n(-c2ccccc2)c(=S)n(-c2ccccc2)c1=O	CXCR6 inh 86, CCR6 antag 99 (no result: APJ ag, APJ antag)
CC(=O)Nc1ccc(NC(=O)c2nc(S(=O)(=O)Cc3cccc(C)c3)ncc2Cl)cc1	CXCR6 inh 47, CCR6 antag 58
CN(c1ccccc1)S(=O)(=O)c1ccc(NC(=O)c2ccccc2)cc1	none
Cc1ccc(C)c(C(=O)NCCN(C)C)c1	none
COc1cccc(NC(=O)c2nc(S(C)(=O)=O)ncc2Cl)c1	none
Fc1ccccc1NC(=S)NCCc1cccc(Cl)c1	none
CCCn1c(N)c(CC)c(=O)[nH]c1=O	none
O=C(/C=C/c1ccc(NC(=O)c2ccccc2-c2ccccc2C(=O)O)cc1)c1ccccc1	none
COc1ccc(C(=O)CNc2ccc(C)cc2C)cc1	CXCR6 inh 43, CCR6 antag 79
ON1C2CCCCC2N(O)C1c1c(F)c(F)c(F)c(F)c1F (stereo not given)	CCR6 antag 52.7
O=C(CSc1ccccc1)N1CCN(S(=O)(=O)c2ccccc2)CC1	none
COc1cccc2ccc(CC(O)(c3ccccc3)c3ccccc3)nc12	none (no result: APJ ag, CCR6 antag, APJ antag)
O=C(NCc1ccccc1)C1c2ccccc2OCC(=O)N1CC(F)(F)F (stereo not given)	none (no result: APJ ag, CCR6 antag, APJ antag)
Cc1cc(N2C(=O)C=CC2=O)c([N+](=O)[O-])cc1C	CXCR6 inh 85 (no result: CCR6 antag)
CCN(CC)CCn1c2c(c(SCC(=O)Nc3cccc4ccccc34)nc1=O)CCC2	none
O=C1/C(=C/c2ccc(N3CCOCC3)o2)SC(=Nc2ccccc2)N1CCc1c[nH]c2ccccc12	EBI2 block 83
O=C(c1ccc(Cl)cc1)N1CCC(C(=O)N2CCN(c3ncccn3)CC2)CC1	EBI2 block 48
COc1ccc(Nc2c(-c3ccc(C)cc3)nc3cnccn23)cc1	none
C/C(=N\NC(=O)C1CCCN(S(=O)(=O)c2ccccc2)C1)c1ccccn1 (stereo not given)	CXCR6 inh 40 (no result: CCR6 antag)
CCCCC1(CO)C(=O)N(c2ccccc2)N(c2ccccc2)C1=O	none
COc1cc(C#N)c(NC(=S)N2CCN(C(=O)c3ccco3)CC2)cc1OC	none (no result: APJ ag, CCR6 antag, APJ antag)
Clc1ccc(Oc2ncnc3oc(-c4ccccc4)cc23)cc1	none
CC(C)OC(=O)N(C)C[C@H]1OCc2cnnn2CCCC(=O)N([C@H](C)CO)C[C@H]1C	none (no result: APJ ag, CCR6 antag, APJ antag)
OC(COc1ccccc1)CN1CCN(c2ccccc2)CC1 (stereo not given)	none (no result: APJ ag, APJ antag)
Cc1nc2c(-c3ccc(Cl)cc3)c(C)[nH]n2c(=O)c1Cc1ccccc1	CXCR6 inh 43
COc1ccc(/C=C2\CN(Cc3ccccc3)C/C(=C\c3ccc(OC)c(O)c3)C2=O)cc1O	CXCR6 inh 52
O=C(/C=C/c1ccc2c(c1)OCCO2)N1CCN(c2ccc(F)cc2)CC1	EBI2 block 44.3
Cc1ccc(/C=C2\SC(N3CCCC3)=NC2=O)cc1	none (no result: EBI2 block, CXCR6 inh, CCR6 antag)
O=C(NCc1ccccc1)C1C(=O)Nc2ccccc2C(=O)N1Cc1ccccc1 (stereo not given)	none (no result: APJ ag, CXCR6 inh, CCR6 antag, APJ antag)
COc1ccc2c(c1)sc1nc(-c3ccccc3)cn12	EBI2 block 40.0
CCOC(=O)C1=CCC(c2ccccc2C(F)(F)F)N(S(=O)(=O)c2ccc(C)cc2)C1 (stereo not given)	none (no result: APJ ag, CCR6 antag, APJ antag)
COC(=O)CCS(=O)(=O)c1nc(-c2ccccc2)cc(C(F)(F)F)n1	none
CCOc1ccc(C(=O)NC(=S)Nc2ccc(NC(=O)CC)cc2)cc1[N+](=O)[O-]	CCR6 antag 56
O=c1c2oc3ccccc3c2ncn1Cc1ccccc1Cl	none
Cc1ccc(S(=O)(=O)Nc2cccc3ncccc23)s1	EBI2 block 73.5, CXCR6 inh 63.4, CCR6 antag 96.3, APJ antag 90.7
O=[N+]([O-])c1cc(CN2CCN(c3ccccc3)CC2)c(O)c2ncccc12	CXCR6 inh 56, CCR6 antag 75
COc1ccc(S(=O)(=O)N2CCN(CCOc3ccccc3Cl)CC2)cc1OC	none
COCCN(CCOC)C(=O)C1CCN(c2ccc(S(=O)(=O)N3CCOCC3)cc2[N+](=O)[O-])CC1	none

Source: PubChem
